From ChEMBL document CHEMBL3244401, “Prostaglandins and congeners. 15. Synthesis and bronchodilator activity of dl-11-deoxy-15- or 16-alkylprostaglandins” (1977) come the findings set out here.

Common to all, as to type: functional
Assay [1] concerns Cavia porcellus. Kind of assay: Bronchodilatory activity in iv dosed Hartley guinea pig assessed as inhibition of serotonin-induced spasm administered 3 to 4 times at 15 mins interval starting 2 mins post challenge. Put shortly: (§1)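 Serotonin (7.5-30 μg/kg iv, 12-s injections every 5 min) induced bronchospasm (20-50 cm water rise) in ventilated, urethane/gallamine-treated Hartley guinea pigs (250-500 g). After three matched control spasms, test agent was given iv over 1 min 2 min later, repeated at 15-min intervals, 3-4 log doses. Water was the vehicle for salts and 10% aqueous ethanol for esters. Intratracheal pressure was recorded; ED50 from semilog regression of % variation; ≥4 animals.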

In assay [2] the test system is Cavia porcellus. Kind of assay: Bronchodilatory activity in iv dosed Hartley guinea pig assessed as inhibition of acetylcholine-induced spasm administered 3 to 4 times at 15 mins interval starting 2 mins post challenge. In short, it runs like this: (§2)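 Urethane-anesthetized (1.5 g/kg ip), gallamine-curarized Hartley guinea pigs (either sex, 250-500 g), ventilated at 60 strokes/min. Acetylcholine (40-150 μg/kg, 12-s iv infusions every 5 min) set to raise tracheal pressure 20-50 cm water. Compounds (sodium salts in water; esters in 10% aqueous ethanol) given iv over 1 min. Spasm amplitude expressed as % variation from control. ED50 from semilog regression; ≥4 animals.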

For assay [3], the system named is Cavia porcellus. Kind of assay: Bronchodilatory activity in iv dosed Hartley guinea pig assessed as inhibition of histamine-induced spasm administered 3 to 4 times at 15 mins interval starting 2 mins post challenge. Put shortly:
(§3)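 Hartley guinea pigs (either sex, 250-500 g) under urethane (1.5 g/kg ip) plus iv gallamine, artificially ventilated. Histamine was infused iv for 12 s every 5 min to raise tracheal pressure 20-50 cm water. Salts were given iv in water and esters in 10% aqueous ethanol, 3-4 log-spaced doses. Read-out was % variation in spasm amplitude versus control; ED50 (-50%) by semilog regression; ≥4 animals.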

In assay [4] the test system is Cavia porcellus. Kind of assay: Bronchodilatory activity in Hartley guinea pig assessed as inhibition of serotonin-induced spasm at 3.2 mg/kg, iv administered 3 to 4 times at 15 mins interval starting 2 mins post challenge. In short, it runs like this:
as §1

Assay [5] relates to Cavia porcellus. Kind of assay: Bronchodilatory activity in Hartley guinea pig assessed as inhibition of histamine-induced spasm at 3.2 mg/kg, iv administered 3 to 4 times at 15 mins interval starting 2 mins post challenge. Put shortly:
as §3

Assay [6] concerns Cavia porcellus. In words: Bronchodilatory activity in Hartley guinea pig assessed as inhibition of acetylcholine-induced spasm at 3.2 mg/kg, iv administered 3 to 4 times at 15 mins interval starting 2 mins post challenge. In short, it runs like this: as §2
The subject of assay [7] is Cavia porcellus. Kind of assay: Bronchodilatory activity in iv dosed Hartley guinea pig assessed as lowest dose required for >/= 50% inhibition of serotonin-induced spasm administered 3 to 4 times at 15 mins interval starting 2 mins post challenge. Put shortly:
as §1

Assay [8] concerns Cavia porcellus. In words: Bronchodilatory activity in iv dosed Hartley guinea pig assessed as lowest dose required for >/= 50% inhibition of histamine-induced spasm administered 3 to 4 times at 15 mins interval starting 2 mins post challenge. In short, it runs like this:
as §3

For assay [9], the system named is Cavia porcellus. Kind of assay: Bronchodilatory activity in iv dosed Hartley guinea pig assessed as lowest dose required for >/= 50% inhibition of acetylcholine-induced spasm administered 3 to 4 times at 15 mins interval starting 2 mins post challenge. Put shortly: as §2

`CCCCC[C@](C)(O)/C=C/C1CCC(=O)[C@@H]1CCCCOCC(=O)OCC` (mixture of isomers): the ED50 with Cavia porcellus [1] turned out to be 78.8 µg/kg; with Cavia porcellus [2] it was 618 µg/kg; in the assay with Cavia porcellus [3], 282 µg/kg.
The corresponding values for `CCCCC[C@H](O)/C=C/C1CCC(=O)[C@@H]1CCCCCCC(=O)O` (mixture of isomers) are 397 µg/kg, more than 32 µg/kg and 3.4 µg/kg.
The corresponding values for `CCCCC(C)(C)[C@H](O)/C=C/C1CCC(=O)[C@@H]1CCCCCCC(=O)O` (mixture of isomers) are 25.9 µg/kg, 42.9 µg/kg and 4.17 µg/kg.
For `CCCCC(C)(C)[C@@H](O)/C=C/C1CCC(=O)[C@@H]1CCCCCCC(=O)O` (mixture of isomers) the same measures were 19 µg/kg, 135 µg/kg and 107 µg/kg.
Turning to `CCCCC(C)(C)[C@H](O)/C=C/C1CCC(=O)[C@@H]1CCCCCC(C)C(=O)O` (mixture of isomers), the inhibition in vivo at 3.2 mg/kg in the assay on Cavia porcellus [4], in the assay with Cavia porcellus [5] and in the assay on Cavia porcellus [6] was less than 50% in each case.
For the compound `CCCCC(C)(C)[C@@H](O)/C=C/C1CCC(=O)[C@@H]1CCCCCC(C)C(=O)O` (mixture of isomers), the inhibition in vivo at 3.2 mg/kg with Cavia porcellus [4], in the assay with Cavia porcellus [5] and in the assay on Cavia porcellus [6] was less than 50% each time.
In the case of `CCCCC(C)(C)[C@H](O)/C=C/C1CCC(=O)[C@@H]1CCCCCC(C(=O)OCC)c1ccccc1` (mixture of isomers), the inhibition in vivo at 3.2 mg/kg in the assay on Cavia porcellus [4], in the assay with Cavia porcellus [5] and with Cavia porcellus [6] was less than 50% throughout.
As to `CCCCC(C)(C)[C@@H](O)/C=C/C1CCC(=O)[C@@H]1CCCCCC(C(=O)OCC)c1ccccc1` (mixture of isomers), the inhibition in vivo at 3.2 mg/kg in the assay on Cavia porcellus [4], in the assay on Cavia porcellus [5] and in the assay with Cavia porcellus [6] was less than 50% throughout.
For the compound `CCCCC(C)(C)[C@H](O)/C=C/C1CCC(=O)[C@@H]1CCCCCC(C(=O)O)c1ccccc1` (mixture of isomers), the inhibition in vivo at 3.2 mg/kg in the assay on Cavia porcellus [4], in the assay on Cavia porcellus [5] and in the assay with Cavia porcellus [6] was less than 50% in each case.
Consider `CCCCC(C)(C)[C@@H](O)/C=C/C1CCC(=O)[C@@H]1CCCCCC(C(=O)O)c1ccccc1` (mixture of isomers), for which the inhibition in vivo at 3.2 mg/kg in the assay with Cavia porcellus [4], in the assay with Cavia porcellus [5] and with Cavia porcellus [6] was less than 50% each time.
With `CCCCC(C)(C)[C@H](O)/C=C/C1CCC(=O)[C@@H]1CCCCOCC(=O)OCC` (mixture of isomers), the ED50 came out at 123 µg/kg with Cavia porcellus [1], 96.7 µg/kg with Cavia porcellus [2] and 69.6 µg/kg in the assay on Cavia porcellus [3].
Consider `CCCCC(C)(C)[C@@H](O)/C=C/C1CCC(=O)[C@@H]1CCCCOCC(=O)OCC` (mixture of isomers), for which the results for the 50% effective dose (ED50) with Cavia porcellus [1], with Cavia porcellus [2] and in the assay on Cavia porcellus [3] were 209 µg/kg, 349 µg/kg and 194 µg/kg, respectively.
Regarding `CCCCC(C)(C)[C@H](O)/C=C/C1CCC(=O)[C@@H]1CCCCOCC(=O)O` (mixture of isomers), the values for the ED50 in the assay on Cavia porcellus [1] and in the assay on Cavia porcellus [2] were 185 µg/kg and 550 µg/kg, respectively.
Regarding `CCCCC(C)(C)[C@@H](O)/C=C/C1CCC(=O)[C@@H]1CCCCOCC(=O)O` (mixture of isomers), the figures for the ED50 in the assay on Cavia porcellus [2], in the assay with Cavia porcellus [3] and in the assay on Cavia porcellus [7] were 558 µg/kg, 373 µg/kg and 32 µg/kg, respectively.
As to `CCCCC(C)[C@H](O)/C=C/C1CCC(=O)[C@@H]1CCCCCCC(=O)OCC` (mixture of isomers), the ED50 in the assay with Cavia porcellus [8] amounted to 32000 µg/kg; in the assay on Cavia porcellus [7] it was 320 µg/kg. In the assay with Cavia porcellus [6], the inhibition in vivo at 3.2 mg/kg was less than 50%.
On to `CCCCC(C)[C@@H](O)/C=C/C1CCC(=O)[C@@H]1CCCCCCC(=O)OCC` (mixture of isomers), for which the ED50 in the assay with Cavia porcellus [1] amounted to 99.3 µg/kg; with Cavia porcellus [8], 32000 µg/kg; in the assay on Cavia porcellus [2], 396 µg/kg.
The corresponding values for `CCCCC(C)[C@H](O)/C=C/C1CCC(=O)[C@@H]1CCCCCCC(=O)O` (mixture of isomers) are 346 µg/kg, 320 µg/kg and more than 320 µg/kg.
As to `CCCCC(C)[C@@H](O)/C=C/C1CCC(=O)[C@@H]1CCCCCCC(=O)O` (mixture of isomers), the results for the median effective dose (ED50) in the assay on Cavia porcellus [1], in the assay on Cavia porcellus [2] and in the assay on Cavia porcellus [3] were 7.01 µg/kg, 9.89 µg/kg and 73.2 µg/kg, respectively.
With `CCCCC(C)[C@H](O)/C=C/C1CCC(=O)[C@@H]1C/C=C\CCCC(=O)OCC` (mixture of isomers), the ED50 with Cavia porcellus [1] stood at 179000 µg/kg; with Cavia porcellus [3] it was 65700 µg/kg. Moreover, the inhibition in vivo at 3.2 mg/kg in the assay with Cavia porcellus [6] is less than 50%.
For the compound `CCCCC(C)[C@@H](O)/C=C/C1CCC(=O)[C@@H]1C/C=C\CCCC(=O)OCC` (mixture of isomers), the 50% effective dose (ED50) in the assay with Cavia porcellus [1] was 9.65 µg/kg; in the assay on Cavia porcellus [2] it was more than 320 µg/kg; in the assay with Cavia porcellus [3] it was 1.37 µg/kg.
For `CCCCC(C)[C@H](O)/C=C/C1CCC(=O)[C@@H]1C/C=C\CCCC(=O)O` (mixture of isomers), the 50% effective dose (ED50) in the assay with Cavia porcellus [1] came out at 1.35 µg/kg; in the assay with Cavia porcellus [2] it was 1.63 µg/kg; in the assay on Cavia porcellus [3] it was 108000 µg/kg.
For `CCCCC(C)[C@@H](O)/C=C/C1CCC(=O)[C@@H]1C/C=C\CCCC(=O)O` (mixture of isomers) the same measures were 39.9 µg/kg, 87.5 µg/kg and 2.99 µg/kg.
On to `CCCCC(CC)[C@H](O)/C=C/C1CCC(=O)[C@@H]1CCCCCCC(=O)OCC` (mixture of isomers), for which the results for the ED50 with Cavia porcellus [1], with Cavia porcellus [8] and with Cavia porcellus [2] were 1.11e+09 µg/kg, 32 µg/kg and 145 µg/kg, respectively.
`CCCCC(CC)[C@@H](O)/C=C/C1CCC(=O)[C@@H]1CCCCCCC(=O)OCC` (mixture of isomers): the 50% effective dose (ED50) was determined as 1.74e+09 µg/kg in the assay with Cavia porcellus [1] and 2.7e+09 µg/kg with Cavia porcellus [3]. Besides, the inhibition in vivo at 3.2 mg/kg in the assay with Cavia porcellus [6] is less than 50%.
`CCCCC(CC)[C@H](O)/C=C/C1CCC(=O)[C@@H]1CCCCCCC(=O)O` (mixture of isomers): the 50% effective dose (ED50) with Cavia porcellus [1] came to 9.77 µg/kg; with Cavia porcellus [8] it was 32 µg/kg; in the assay on Cavia porcellus [2] it was 113 µg/kg.
As to `CCCCC(CC)[C@@H](O)/C=C/C1CCC(=O)[C@@H]1CCCCCCC(=O)O` (mixture of isomers), the median effective dose (ED50) is more than 3.2 µg/kg in the assay with Cavia porcellus [1] and 32 µg/kg in the assay on Cavia porcellus [8]. The inhibition in vivo at 3.2 mg/kg with Cavia porcellus [6] was less than 50%.
As to `CCCCC(CC)[C@H](O)/C=C/C1CCC(=O)[C@@H]1C/C=C\CCCC(=O)O` (mixture of isomers), the ED50 in the assay with Cavia porcellus [1] was determined as 79.1 µg/kg. The inhibition in vivo at 3.2 mg/kg in the assay on Cavia porcellus [5] and in the assay on Cavia porcellus [6] was less than 50% each time.
For `CCCCC(CC)[C@@H](O)/C=C/C1CCC(=O)[C@@H]1C/C=C\CCCC(=O)O` (mixture of isomers), in the assay with Cavia porcellus [1], the median effective dose (ED50) turned out to be 2.21e+09 µg/kg. In addition, the inhibition in vivo at 3.2 mg/kg with Cavia porcellus [5] and in the assay on Cavia porcellus [6] was less than 50% in each case.
In the case of `CCCCC[C@](C)(O)/C=C/C1CCC(=O)[C@@H]1CCCCCCC(=O)O` (mixture of isomers), the results for the median effective dose (ED50) in the assay on Cavia porcellus [9], in the assay with Cavia porcellus [1] and with Cavia porcellus [3] were 3.2 µg/kg, 6.99 µg/kg and 4.24 µg/kg, respectively.
On to `CCCCC[C@](C)(O)/C=C/C1CCC(=O)[C@@H]1CCCCOCC(=O)O` (mixture of isomers), for which the median effective dose (ED50) in the assay with Cavia porcellus [1] was 121 µg/kg; in the assay on Cavia porcellus [2], 73.7 µg/kg; in the assay with Cavia porcellus [3], 25.6 µg/kg.
